Test results taken from ChEMBL document CHEMBL5036331 (J Med Chem, 2021).
Converted amounts (≈) assume the structure as drawn.

Assays:
[1] = Aqueous solubility of the compound at pH 6.5 for 24 hrs by HPLC-MS/MS; assay type: physicochemical
A2780 = assay: cells; assay type: functional, cell-based; settings: Homo sapiens, A2780, 96 h
[2] = Clearance in Wistar-Han rat hepatocytes at 1 uM measured for 2 to 90 mins by LC-MS/MS; assay type: ADME, cell-based, Hepatocyte; settings: Wistar-Han, time 2-90 min
[3] = Clearance in Wistar-Han rat blood at 0.3 to 0.5 mg/kg, iv measured upto 24 hrs by HPLC with LC-MS/MS; assay type: ADME, organism-based; settings: dose 0.3-0.5 mg/kg
[4] = Apparent permeability of the compound across apical side to basolateral side in human CaCo-2 cells at 2 uM incubated for 2 hrs; assay type: ADME, cell-based
Outline: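 Caco-2 monolayers with TEER of at least 400 Ω·cm². Compound (predissolved in DMSO) added apically or basolaterally at a final 2 μM and incubated 2 h at 37 °C, in triplicate. Both compartments were sampled before and after, MeOH-precipitated and analysed by LC–MS/MS. Papp = (Vr/P0)(1/S)(P2/t).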

[5] = Volume of distribution at steady state in Wistar-Han rat blood at 0.3 to 0.5 mg/kg, iv measured upto 24 hrs by HPLC with LC-MS/MS; assay type: ADME, organism-based; settings: dose 0.3-0.5 mg/kg, read-out: Vdss
[6] = Half life in Wistar-Han rat blood at 0.3 to 0.5 mg/kg, iv measured upto 24 hrs by HPLC with LC-MS/MS; assay type: ADME, organism-based; settings: dose 0.3-0.5 mg/kg
MOLM-13 = assay: cells; assay type: functional, cell-based; settings: Homo sapiens, MOLM-13, 96 h
[7] = Metabolic stability in Wistar-Han rat hepatocytes at 1 uM measured for 2 to 90 mins by LC-MS/MS; assay type: ADME, cell-based, Hepatocyte; settings: time 2-90 min
[8] = Efflux ratio of apparent permeability across basolateral to apical side over apical to basolateral side in human Caco2 cells at 2 uM incubated for 2 hrs; settings: Caco-2
[9] = Aqueous solubility of the compound at pH 4 for 24 hrs by HPLC-MS/MS; assay type: physicochemical

solubility at 24 h [1]	IC50 (A2780)	CLhep predicted at 1 µM [2]	clearance [3]	Papp A→B at 2 h, 2 µM [4]	Vd [5]	half-life [6]	IC50 (MOLM-13)	Stability [7]	efflux ratio at 2 h, 2 µM [8]	solubility at 24 h [9]	Compound
294 µg/mL (≈ 632 µM)	226 nM	18.3 mL/min/kg	–	–	–	–	–	–	–	–	COc1cc(F)ccc1-c1nc(Nc2cc(F)cc(CS(=N)(=O)CCCN)c2)ncc1F (configuration not stated)
155 µg/mL (≈ 368 µM)	184 nM	35 mL/min/kg	55 mL/min/kg	5 ×10⁻⁶ cm/s	2.2 L/kg	36 min	–	–	–	–	COc1cc(F)ccc1-c1nc(Nc2cc(F)cc(CS(C)(=N)=N)c2)ncc1F
–	52 nM	–	–	–	–	–	42 nM	–	–	–	COc1cc(F)ccc1-c1cc(Nc2cc(C[S@](C)(=N)=O)ccn2)ncc1F
17 µg/mL (≈ 47.2 µM)	692 nM	50 mL/min/kg	–	–	–	–	–	Unstable	–	–	COc1cc(F)ccc1-c1nc(Nc2cc(F)cc(CN)c2)ncc1F
103 µg/mL (≈ 254 µM)	46 nM	18.3 mL/min/kg	–	2.3 ×10⁻⁶ cm/s	–	–	–	–	> 10	–	COc1cc(F)ccc1-c1nc(Nc2cncc(CS(C)(=N)=O)c2)ncc1F (configuration not stated)
2 µg/mL (≈ 5.16 µM)	126 nM	–	–	2.6 ×10⁻⁶ cm/s	–	–	80 nM	–	9.3	43 µg/mL (≈ 111 µM)	COc1cc(F)ccc1-c1cc(Nc2cc(CS(C)(=N)=O)ccn2)ncn1 (configuration not stated)
